# Source: PubChem
# HSP90 refold inh: inhibitors of HSP90 luciferase refolding in rabbit reticulocyte lysate | luciferase refolding luminescence, 3 h | inhibition, % at 5.6 µM | 290,000 compounds, 0.91% hits | AID 1789;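 active = inhibition above the screen-wide mean plus 3 SD, computed separately per campaign, cut at about 16% in these data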;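 also: 0% = DMSO wells and 100% = 60 µM geldanamycin wells; inhibitors lower the luminescence because luciferase stays unfolded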
# HCV NS3 hel inh: HCV NS3 helicase inhibition; NS3 helicase DNA unwinding, Cy5 molecular beacon fluorescence; inhibition, % at 10.9 µM; 290,000 compounds, 0.56% hits; AID 1800;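 active = inhibition above the mean of all tested compounds plus 3 SD, set per campaign, cut at about 35% in these data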;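 also: 0% = DMSO wells and 100% = thioflavine S control wells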
#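 Material: hepatitis C virus NS3 helicase domain fragment enzyme; measured by: Cy5 fluorescence, 0 and 60 min reads; control set: DMSO and thioflavine S; incubation: 60 min unwinding reaction at 25 °C after ATP addition; read-out basis: % inhibition from 60/0 min fluorescence ratio, DMSO 0%, thioflavine S 100%; repeats: singlicate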
# HCV core dimer: blocks dimerization of HCV core protein. TR-FRET GST/Flag-core106 dimerization, 1536-well. 300,000 compounds, 0.33% hits. inhibition, % at 5 µM. AID 1899;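 active = inhibition above the mean of all tested compounds plus 3 SD, set per screening campaign, cut at about 45% in these data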
#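 Material: Tagged HCV core106 pair (GST and Flag) | Amount: GST-core106 13.5 nM, Flag-core106 17 nM | Medium: KF-containing HEPES buffer, pH 7.45, DTT, CHAPS, BSA | Reagent: Eu donor and XL665 acceptor anti-tag antibodies | Schedule: 4 h at 22.5 °C | Technique: Time-resolved FRET, ex 340 nm, em 617 and 671 nm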
# DNA FID counter: counter-screen for HCV NS3 helicase inhibitors: DNA intercalator displacement; DNA fluorescent intercalator displacement, fluorescence; inhibition, % at 7.9 µM; 290,000 compounds, 0.17% hits; in the data active = inhibition above about 37%;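 also: 0% = vehicle and 100% = reference compound; higher means more ethidium bromide displaced from hairpin DNA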
# HSF1 inh: HSF1 inhibition | activity change, negative = inhibition, % at 7.5 µM (by protocol) | 300,000 compounds, 0.77% hits | NIH3T3-HGL HSE-luciferase, MG132-induced, luminescence 8 h; hits give low values;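 active = more than half of replicate wells show activity change below -50%, luminescence cut by over half; inconclusive = some wells, but at most half, below -50%; inactive = no replicate well below -50%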;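 also: luciferase reports HSF-1 transcriptional activity via heat shock element; 0% = median of DMSO wells and -100% = zero luminescence signal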
# HSF1 activator: increases HSF-1 driven luciferase reporter signal. NIH3T3-HGL HSF-1 luciferase reporter, MG132, 8 h; 100% = twice DMSO control signal. activation, % at 9 µM. 300,000 compounds, 1.7% hits. AID 504408;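 active = mean replicate activation of at least 50% with a set share of replicates each reaching 50%; inconclusive = only one of those two conditions met; inactive = mean below 50% and too few replicates reaching it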;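 also: 0% = median of the neutral control wells and 100% = twice that signal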
# HSP90 inh confirm: confirmation of HSP90 inhibitors. shares compounds with HSP90 refold inh. 2,300 compounds, 64% hits. rabbit reticulocyte lysate, luciferase refolding luminescence, 3 h. inhibition, % at 5.9 µM; in the data active = inhibition above about 18%;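 also: 0% = vehicle wells and 100% = reference inhibitor wells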
# luciferase ctr: counter-screen for HSP90 inhibitors: inhibitors of firefly luciferase. inhibition, % at 5.9 µM. shares compounds with HSP90 refold inh. 2,300 compounds, 48% hits. AID 1847. purified native firefly luciferase, luminescence;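 active = inhibition above the mean inhibition of all tested sample wells plus 3 SD, cut at about 10% in these data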;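 also: 0% = DMSO with luciferase and 100% = wells lacking luciferase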
# Target sequence (P08659 whole entry, looked up): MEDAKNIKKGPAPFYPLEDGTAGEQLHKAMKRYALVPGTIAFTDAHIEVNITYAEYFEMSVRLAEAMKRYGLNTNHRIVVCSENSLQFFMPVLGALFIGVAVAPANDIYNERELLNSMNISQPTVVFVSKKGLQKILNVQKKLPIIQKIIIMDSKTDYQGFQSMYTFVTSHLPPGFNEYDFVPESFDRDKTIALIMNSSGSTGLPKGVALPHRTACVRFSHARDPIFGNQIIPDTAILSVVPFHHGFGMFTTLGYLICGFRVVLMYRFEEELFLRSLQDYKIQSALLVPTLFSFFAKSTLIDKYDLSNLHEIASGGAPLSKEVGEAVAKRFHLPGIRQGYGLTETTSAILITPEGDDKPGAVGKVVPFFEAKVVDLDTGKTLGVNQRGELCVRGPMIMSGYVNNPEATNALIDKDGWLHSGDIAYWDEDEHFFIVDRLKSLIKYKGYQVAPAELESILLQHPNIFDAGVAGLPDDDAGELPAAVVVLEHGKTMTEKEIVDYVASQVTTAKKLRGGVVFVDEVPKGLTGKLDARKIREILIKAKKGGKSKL
# An asterisk follows results filed as active; ? = inconclusive; . = no result given. Compounds with a hit are over-represented: about 3.9% of the library has one in this group of screens.
SMILES,HSP90 refold inh,HCV NS3 hel inh,HCV core dimer,DNA FID counter,HSF1 inh,HSF1 activator,HSP90 inh confirm,luciferase ctr
COC(=O)c1ccc(CN2CCN(C3CCCC3)C(CCO)C2)cc1 (stereo unspecified),0,4,1,5,-2,9,.,.
CS(=O)(=O)N(CCCC(=O)N1CCCCCC1)c1cccc(Cl)c1,1,1,-9,-33,0,2,.,.
O=C(COC(=O)c1cc(S(=O)(=O)N2CCc3ccccc3C2)ccc1Cl)NCc1ccco1,1,0,10,-17,-15,-33,.,.
CCn1c(/C=C/c2c(C)n(CC)c3ccccc23)nc2ccccc2c1=O,5,-1,1,-3,-1,7,.,.
CCC1C(=O)NCCN1C(=O)c1ccc2nc(Cc3cccc(Cl)c3)oc2c1 (stereo unspecified),-1,-6,-4,-33,-12,4,.,.
O=C(CN1C(=O)/C(=C/c2ccco2)SC1=S)Nc1ccc(O)c(C(=O)O)c1,3,25,-5,9,-5,2,.,.
O=C(N/C(=C\c1cccs1)C(=O)N1CCCCCC1)c1ccccc1,31*,0,8,-27,-3,-2,-1,-20
Oc1ccc(-c2csc(Nc3ccccn3)n2)cc1,21*,13,-35,-2,30,63*,-2,-12
Cc1ccc(-c2cn(-c3ccccc3)c(=S)[nH]2)cc1C,19*,30,-4,-26,-61*,-69,27*,15*
CCN1CCN(c2cc(C)c3cc(NC(=O)c4ccc(OC)c(OC)c4)ccc3n2)CC1,0,2,-29,3,3,8,.,.
Cc1ccc(-c2nc3n(n2)Cc2ccccc2-3)cc1,21*,-6,2,-2,4,16,67*,61*
CCC(=O)c1ccc(OCc2ccc(C(=O)OC)cc2)cc1,30*,-10,9,-8,1,-11,62*,-3
CC(Nc1ncnc2sccc12)c1ccccc1 (stereo unspecified),2,-7,-4,-1,-81*,-84,.,.
Nc1c(C(=O)Nc2cccc(C(=O)O)c2)sc2nc3c(cc12)CCCC3,91*,11,5,-19,-3,-4,97*,90*
CC(=O)N(\C=C/C=C/C=C1\Sc2ccccc2C1=O)c1ccccc1,-2,14,1,-9,7,11,.,.
O=C(Nc1ccc(F)cc1)C1CCN(S(=O)(=O)c2cccs2)CC1,1,6,-1,-14,6,22,.,.
CCCN(CCC)CCNC(=O)C1CCCN(S(=O)(=O)c2ccc3c(c2)oc(=O)n3C)C1 (stereo unspecified),1,-3,2,2,4,-2,.,.
CCc1cc(C(=O)c2ccccc2)c(N)s1,21*,15,-2,-15,4,-6,-3,-10
COc1ccc(-c2cn3cc(C(=O)NN)ccc3n2)cc1,43*,-2,0,-13,20,12,24*,-12
O=C(c1cccnc1)N1CCCC(Nc2ccc(F)cc2)C1 (stereo unspecified),4,3,4,-3,-5,-13,.,.
Nc1cccc(-c2cc3ccccc3oc2=O)c1,44*,0,-1,-3,-5,-2,35*,-16
CSc1ccccc1NC(=O)C1=COCCO1,-2,3,2,-5,-6,-4,.,.
CC(C)(C)c1ccc(CSc2nnc(-c3ccccn3)n2Cc2ccco2)cc1,2,-1,15,-29,13,38,.,.
CCOc1ccc(OCc2ccc(C(=O)N3CCCC3)o2)cc1,30*,-6,1,-18,9,1,19*,-30
CCOC(=O)c1cc(-c2ccccc2)sc1NC(=O)C(C)N1C(=O)NC(C)(c2ccc(Cl)cc2)C1=O (stereo unspecified),18*,5,32,-5,-1,-16,9,-6
NC1=NS(=O)(=O)NC1c1cccc(Cl)c1 (stereo unspecified),22*,14,0,-3,-1,-1,-3,-6
CCCCN(C)C(=O)c1cc2cc3ccc(OC)cc3nc2s1,30*,-14,-2,-31,6,34,39*,27*
